# Bioassay records: PubChem, several laboratories
# Rows were chosen to be rich in hits. Some 9.6% of all compounds tested hit in one or more screens of this group.
# bCat KO growth = beta-catenin-lacking colon tumor cell growth suppression. HCT116 beta-catenin knockout viability, CellTiter-Glo, 60 h; active compounds read low. viability, % at 10 µM. 1.5% of 140,000 active;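 active means viability at or under a set limit, the compound median less 4 SD, cut at about 6% in these data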;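 further: 0% = Hyamine 1622 control at 20 µM and 100% = untreated cell control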
# TNAP inh no acc = TNAP (human) inhibition, acceptor-free conditions | P05186 | purified TNAP, CDP-star luminescence, 30 min | inhibition, % at 20 µM | 0.26% of 200,000 active;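 active means tissue-nonspecific alkaline phosphatase inhibition above about 50% at 20 µM in the single-dose screen, limit read from the data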;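 further: 0% = DMSO negative control and 100% = EDTA positive control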
# Target sequence (P05186 whole entry, looked up): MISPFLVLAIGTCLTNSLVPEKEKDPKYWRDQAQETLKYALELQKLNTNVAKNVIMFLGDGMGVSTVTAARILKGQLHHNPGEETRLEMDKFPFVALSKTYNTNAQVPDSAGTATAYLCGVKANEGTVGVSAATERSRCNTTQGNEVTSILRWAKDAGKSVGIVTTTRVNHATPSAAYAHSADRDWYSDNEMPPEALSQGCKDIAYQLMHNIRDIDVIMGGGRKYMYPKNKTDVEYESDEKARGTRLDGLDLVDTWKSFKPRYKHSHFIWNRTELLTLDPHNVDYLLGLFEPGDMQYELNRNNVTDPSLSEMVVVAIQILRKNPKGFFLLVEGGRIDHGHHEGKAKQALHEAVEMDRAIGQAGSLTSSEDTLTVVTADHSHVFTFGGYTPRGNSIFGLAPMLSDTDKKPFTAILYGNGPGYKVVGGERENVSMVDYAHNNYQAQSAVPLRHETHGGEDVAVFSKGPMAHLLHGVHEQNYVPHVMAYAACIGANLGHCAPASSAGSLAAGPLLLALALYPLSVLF
# Lmaj promast = reduces viability of Leishmania major promastigotes; resazurin fluorescence viability; inhibition, % at 10 µM; 9% of 200,000 active; in the data active means inhibition above about 50%;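 further: promastigotes grown with compound for 44 hours at 28 °C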
# TNAP act hi DEA = TNAP (human) activation, high acceptor; P05186; purified TNAP, CDP-star luminescence, 1 M DEA, 30 min; active compounds read high; 0 = EDTA background, 1 = DMSO-only activity; activation factor at 20 µM; 200,000 tested, under 10 active; AID 1136;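 active means activation factor at least 2 at 20 µM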
#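 Assay system: human TNAP; Input: enzyme diluted 1/800 final; Reagent: CDP-star luminogenic substrate at 100 µM final; Timing: 30 min, room temperature; Signal: luminescence; Evaluation: TNAP activation factor scaled between EDTA and DMSO control wells.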
# PTEN del growth = PTEN-deleted cell growth suppression. HCT116 PTEN-null viability, CellTiter-Glo, 60 h; active compounds read low. viability, % at 10 µM. 1.2% of 140,000 active. AID 827;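 active means viability at or below a set limit, 4 SD under the median of all tested compounds, cut at about 3.7% in these data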;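 further: PTEN knockout HCT116 line with beta catenin targeted HCT116 as companion control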
# TNAP inh hi DEA = inhibitors of human TNAP at high phosphate acceptor concentration | AID 1135 | purified TNAP, CDP-star luminescence, 1 M DEA | 0.03% of 200,000 active | P05186 | inhibition, % at 20 µM;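 active means over 50% inhibition of tissue-nonspecific alkaline phosphatase at 20 µM in the single-dose screen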;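 further: plate controls were DMSO wells for no effect and EDTA-quenched wells as full inhibition for full effect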
# Active calls of the source: *; . = no result given.
SMILES,bCat KO growth,TNAP inh no acc,Lmaj promast,TNAP act hi DEA,PTEN del growth,TNAP inh hi DEA
Cc1ccc(NC(=S)NC(=O)c2ccc(F)cc2)cc1S(=O)(=O)Nc1cccc(Cl)c1,.,6,43,1,.,-2
Cc1ccc(C2=NOC(=O)/C2=C\C=C\c2ccccc2)cc1,.,-12,100*,1,.,-3
COc1ccc(/C=C2\SC(=O)N(CCNC(=O)Cc3coc4cc(OC)ccc34)C2=O)cc1,84,3,59*,1,87,-1
O=C(NC(=S)NCc1cccnc1)c1cccc2ccccc12,.,-8,-4,1,.,-1
COc1ccccc1N1CCN(C(=O)/C=C/c2ccc(C)cc2)CC1,93,4,55*,0.9,98,7
O=C(N/N=C/c1cccnc1)c1cc2c(ccc3ccccc32)o1,90,1,39,1,86,0
CN1CCN(C(=O)C2(NC(=O)Nc3ccccc3Cl)CCCCC2)CC1,98,-9,15,1,94,0
Clc1cccc(-c2cc3nc4c(c(N5CCNCC5)n3n2)CCCC4)c1,1.5*,-1,101*,1,1.0*,-1
CCCCc1ccc(N=N/C(C(=O)Nc2cc(OC)c(NC(C)=O)cc2OC)=C(/C)O)cc1,95,10,21,0.9,89,10
O=C(Cn1c(=O)c(=O)n(Cc2ccccc2)c2ccc(Cl)cc21)NCC1CCCO1 (stereo unspecified),.,-2,4,1,.,-4
Cc1ccc(NS(=O)(=O)c2ccc(N3CCN(c4ccc(O)cc4)CC3)c([N+](=O)[O-])c2)c(C)c1,62,1,98*,1,57,3
CC(c1ccccc1)N(NC(=O)C(O)(c1ccccc1)c1ccccc1)C(=O)c1ccccc1 (stereo unspecified),36,-10,28,1,1.7*,-3
COc1ccc2c(c1)C=C(CN1CCC(CO)(CCc3ccccc3)CC1)CO2,.,-4,21,1.1,.,-7
Cc1nn(C)c(Cl)c1CN1CCC(CO)(CCOc2ccccc2)CC1,.,-9,72*,1.1,.,-9
CN(c1ccccc1C(=O)Nc1ccc(S(=O)(=O)N2CCOCC2)cc1)S(=O)(=O)c1ccccc1,73,-8,91*,1,81,-1
COc1ccc(C(CCN(Cc2ccc(OC)c(OC)c2)C(C)=O)c2ccccc2)cc1 (stereo unspecified),77,-6,9,1,75,1
COc1cnc(-c2ccccn2)nc1Sc1ccccc1,.,-7,100*,1,.,0
Cc1ccc(C2=NN(C(=O)CCl)C(c3cccs3)C2)o1 (stereo unspecified),3.6*,-16,90*,1,2.1*,-1
CC(CN1CCOCC1)OC(=O)c1ccc(Br)cc1 (stereo unspecified),2.8*,-11,4,1,2.4*,-4
CCn1c(SCC(=O)c2cc(C)n(-c3ccc(C(=O)OC)cc3)c2C)nnc1-c1cccnc1,96,-9,71*,0.8,94,16
COc1ccc(C(=O)NC(C(=O)NCCc2ccc3c(c2)OCCO3)C(C)C)cc1 (stereo unspecified),.,-8,4,1,.,0
CCOc1cc(C(=O)O/N=C(\N)c2ccc([N+](=O)[O-])cc2)cc(OCC)c1OCC,79,-8,-3,1.1,73,-5
Cc1ccc(-c2csc3ncnc(N4CCc5ccccc5C4)c23)cc1,53,-8,16,1,53,-2
O=C(C1=C(c2ccccc2)C(=O)c2ccccc2C1=O)c1ccccc1,1.5*,-3,24,0.9,1.5*,5
CC1CCCN(C2=C(Cl)C(=O)N(c3cccc(Cl)c3)C2=O)C1 (stereo unspecified),93,-8,23,1,105,-2
Cc1cccc(C)c1NC(=O)c1ccc(-c2ccc(Cl)cc2Cl)o1,83,-2,91*,1,75,-3
CCCCN(CC)Cc1ccc(CNC(=S)Nc2cccc(F)c2)o1,.,-14,78*,1,.,1
O=C(NCc1ccc2c(c1)OCO2)C1CCN(S(=O)(=O)c2cccc3nsnc23)CC1,90,-17,2,1,105,-2
Cc1ccc(CC(=O)Nc2ccccc2-c2ccccc2)cc1C,76,-13,70*,1.1,72,-8
CC(C)CC(=O)CC1(O)C(=O)Nc2ccccc21 (stereo unspecified),.,0,-4,1,.,-4
